Test results taken from ChEMBL document CHEMBL4334446, “Evaluating the effects of fluorine on biological properties and metabolic stability of some antitubulin 3-substituted 7-phenyl-pyrroloquinolinones” (Eur J Med Chem, 2019).

Assays:
[1] = Selectivity ratio of GI50 for PHA-stimulated human PBL cells to GI50 for human Jurkat cells incubated for 72 hrs by MTT assay
Method in brief: (§1)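 Leukemia cells (CEM, DND-41, Jurkat) were grown in RPMI-1640 at 8×10³ cells/well and left 18 h. Donor PBL were gradient-separated, held overnight, and non-adherent cells set at 5×10^5 cells/mL with 2.5 µg/mL PHA. Both were exposed 72 h at 37 °C to graded compound concentrations, read by MTT. The ratio is PBL GI50 over leukemia GI50.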

[2] = Selectivity ratio of GI50 for human PBL cells to GI50 for human CEM cells incubated for 72 hrs by MTT assay; type: functional
Method in brief: as §1, with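 “overnight in RPMI-1640/10% FBS,” for “overnight,”, “without PHA (resting).” for “with 2.5 µg/mL PHA.”, “h” for “h at 37 °C”, “graded” for “graded compound”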

[3] = Metabolic stability in human liver microsomes at 10 uM incubated for 30 mins in phosphate buffer at pH 7.4 by HPLC analysis; type: ADME, Microsome; details: pH 7.4, 0.5 h
Method in brief: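 Test compound (10 μM, final) incubated at 37 °C with pooled mixed-gender HLMs (0.5 mg/mL) in 0.1 M KH₂PO₄ pH 7.4 without NADPH. Sampled at 0 and 30 min, quenched with ice-cold acetonitrile, centrifuged, supernatant analysed by HPLC with fluorescence detection (ex 344/em 493 nm). Percent remaining calculated from peak area relative to 0 min; mean ± SD, n = 3.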

[4] = tested on: MCF7; experiment: Growth inhibition of human MCF7 cells incubated for 72 hrs by MTT assay; type: functional; details: MCF7, 72 h
[5] = Selectivity ratio of GI50 for human PBL cells to GI50 for human DND41 cells incubated for 72 hrs by MTT assay
Method in brief: as §1, with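 “overnight in RPMI-1640/10% FBS,” for “overnight,”, “without PHA (resting).” for “with 2.5 µg/mL PHA.”, “h” for “h at 37 °C”, “graded” for “graded compound”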

[6] = Growth inhibition of PHA-stimulated human PBL cells incubated for 72 hrs by MTT assay; type: cell-based; details: PHA-stimulated PBL cells (peripheral blood lymphocytes)
Method in brief: (§2)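 PBL from healthy donors were isolated on a Lymphoprep gradient, held overnight in RPMI-1640 with 10% FBS, and the non-adherent cells resuspended at 5 × 10^5 cells/mL. Proliferating cultures got 2.5 µg/mL PHA; resting cultures got none. Compound was added at several concentrations for 72 h and viability read by MTT. GI50 reported as mean ± SEM of three experiments.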

[7] = Selectivity ratio of GI50 for PHA-stimulated human PBL cells to GI50 for human DND41 cells incubated for 72 hrs by MTT assay; method in brief: as §1
[8] = target: Tubulin (Bos taurus, UniProt Q6B856+Q862L2+Q862F3); experiment: Inhibition of bovine brain tubulin polymerization preincubated for 15 mins followed by GTP addition and measured for 20 mins by turbidimetry-based spectrophotometric method
Method in brief: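 Bovine brain tubulin (10 µM) was preincubated with varying compound concentrations in 0.8 M monosodium glutamate, pH 6.6, for 15 min at 30 °C, then cooled to 0 °C. GTP was added to 0.4 mM final and the mix warmed to 30 °C. Turbidity was followed at 350 nm. IC50 = concentration inhibiting extent of assembly 50% after 20 min.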

[9] = tested on: RS4-11; experiment: Growth inhibition of human RS4:11 cells incubated for 72 hrs by MTT assay; type: functional; details: RS4-11, 72 h
Method in brief: (§3)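 Leukemia lines were grown in RPMI-1640; the CEM^Vbl-100 medium also contained 100 ng/mL vinblastine. Cells were seeded at 8 × 10³ per well and left 18 h at 37 °C, 5% CO2. Medium was then replaced with fresh medium holding graded compound concentrations (DMSO stocks), in triplicate, for 72 h. Viability was read by MTT, and GI50 = concentration inhibiting proliferation 50%.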

[10] = tested on: HT-29; experiment: Growth inhibition of human HT-29 cells incubated for 72 hrs by MTT assay; type: functional; details: HT-29, 72 h
[11] = Growth inhibition of multidrug-resistant human CEM/VBL100 cells incubated for 72 hrs by MTT assay; type: functional; details: CEM/VBL100, 72 h; method in brief: as §3
[12] = Metabolic stability in human liver microsomes at 10 uM incubated for 15 mins in presence of NADPH and non-selective CYP inhibitor quercetin by HPLC analysis; type: ADME, Microsome; details: 0.25 h
Method in brief: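 Compound (10 µM) was incubated 0 and 15 min at 37 °C with pooled HLMs and 1 mM NADPH in 0.1 M KH2PO4 pH 7.4, with or without 100 µM quercetin. Parent remaining was measured by HPLC-fluorescence relative to 0 min; mean ± SD, n = 3.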

[13] = target: Tubulin (Bos taurus) (UniProt Q6B856+Q862L2+Q862F3); experiment: Inhibition of [3H]colchicine binding to bovine brain tubulin at 5 uM relative to control
Method in brief: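 Bovine brain tubulin at 1 µM was incubated with 5 µM [3H]colchicine and the test compound at 5 µM. Inhibition of colchicine binding was measured relative to a control.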

[14] = tested on: Jurkat; experiment: Growth inhibition of human Jurkat cells incubated for 72 hrs by MTT assay; type: functional; method in brief: as §3
[15] = Selectivity ratio of GI50 for human PBL cells to GI50 for human Jurkat cells incubated for 72 hrs by MTT assay
Method in brief: as §1, with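 “overnight in RPMI-1640/10% FBS,” for “overnight,”, “without PHA (resting).” for “with 2.5 µg/mL PHA.”, “h” for “h at 37 °C”, “graded” for “graded compound”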

[16] = Metabolic stability in human liver microsomes assessed as half life at 10 uM incubated for 30 mins in presence of NADPH by HPLC analysis; type: ADME, Microsome
Method in brief: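 Compound (10 µM) was incubated at 37 °C with 0.5 mg/mL pooled HLMs and 1 mM NADPH in 0.1 M KH2PO4 pH 7.4, sampled at 0, 2, 5, 15 and 30 min. Controls without NADPH, or buffer only, ran 0 and 30 min. Parent was quantified by HPLC-fluorescence as % of the 0 min level, n = 3. t1/2 = 0.693/k, with k from regression of ln % remaining versus time.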

[17] = Stability in phosphate buffer at pH 7.4 at 10 uM incubated for 30 mins by HPLC analysis; type: physicochemical; details: pH 7.4, 0.5 h
Method in brief: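 No microsomes or NADPH: compound (10 μM final) held in 0.1 M KH₂PO₄ pH 7.4 at 37 °C. Samples taken at 0 and 30 min, quenched with ice-cold acetonitrile, centrifuged, analysed by HPLC with fluorescence detection. Percent parent remaining relative to 0 min; mean ± SD, n = 3.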

[18] = tested on: HeLa; experiment: Growth inhibition of human HeLa cells incubated for 72 hrs by MTT assay; type: functional
[19] = Growth inhibition of human PBL cells incubated for 72 hrs by MTT assay; type: cell-based; details: PBL cells (peripheral blood lymphocytes); method in brief: as §2
[20] = Time-dependent metabolic stability in human liver microsomes at 10 uM incubated for 30 mins in presence of NADPH by HPLC analysis; type: ADME, Microsome; details: 0.5 h
Method in brief: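 Pooled mixed-gender HLMs (0.5 mg/mL) plus 1 mM NADPH in 0.1 M KH₂PO₄ pH 7.4, compound 10 μM final, 37 °C. Reaction started with microsomes after 3-min equilibration. Stopped with ice-cold acetonitrile at 0, 2, 5, 15, 30 min, then HPLC-fluorescence of supernatant. Percent remaining vs 0 min (mean ± SD, n = 3). Half-life = 0.693/k from linear regression of Ln % remaining vs time.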

[21] = tested on: CCRF-CEM; experiment: Growth inhibition of human CEM cells incubated for 72 hrs by MTT assay; type: functional; method in brief: as §3

Compound | RatioGI50 [1] | RatioGI50 [2] | Stability [3] | GI50 [4] [nM] | RatioGI50 [5] | GI50 at 72 h [6] [nM] | RatioGI50 [7] | IC50 [8] [nM] | GI50 [9] [nM] | GI50 [10] [nM] | GI50 [11] [nM] | Stability [12] | inhibition [13] [%] | GI50 [14] [nM] | RatioGI50 [15] | half-life at 10 µM [16] [min] | Stability [17] | GI50 [18] [nM] | GI50 at 72 h [19] [nM] | Stability [20] | other results
CCn1ccc2c3c(=O)cc(-c4ccccc4F)[nH]c3ccc21 | 10000 - 30000 | 10000 - 30000 | Stable | 247 | 10000 - 30000 | 15200 | 10000 - 30000 | 960 | 0.09 | 1.1 | 1.1 | Stable | 77 | 0.19 | 10000 - 30000 | 11.4 | Stable | 1.2 | 28000 | Unstable | GI50 [21]: 3.1 nM
CCn1ccc2c3c(=O)cc(-c4ccccc4)[nH]c3ccc21 | 10000 - 30000 | 10000 - 30000 | Stable | 40 | 10000 - 30000 | 7600 | 10000 - 30000 | 570 | 2 | 32 | 4 | Stable | 73 | 0.5 | 10000 - 30000 | 17.3 | Stable | 11 | > 100000 | Unstable | GI50 [21]: 14 nM
